# Source: ChEMBL document CHEMBL1817572, “New, potent, selective, and short-acting peptidic V1a receptor agonists” (J Med Chem, 2011)
# Numbered stars: 1 amine (or outer) side, 2 acyl side, 3 side chain; on linkers, the order of the positions; unused ones are H or OH. Bridge positions count the residues as written; N and C are the ends. Square brackets hold non-standard residues; d marks the D form. Peptide text beside a SMILES is read from it. * marks the point of attachment. X4 = CONC(=O)CC[C@H](N[*:1])C(=O)[*:2]; Ala(cPent) = N[C@@H](CC1CCCC1)C(=O)O; Bta = N[C@@H](Cc1csc2ccccc12)C(=O)O; 3Pal = N[C@@H](Cc1cccnc1)C(=O)O; Cha = N[C@@H](CC1CCCCC1)C(=O)O; Orn = NCCC[C@H](N)C(=O)O; Dab = NCC[C@H](N)C(=O)O; Ac4c = NC1(C(=O)O)CCC1; Dap = NC[C@H](N)C(=O)O; NHCH2CH2OH = OCCN*
# How the values were obtained:
# Vasopressin V2 receptor = Vasopressin V2 receptor (Homo sapiens, UniProt P30518); assay: Agonist activity at recombinant human vasopressin V2 receptor expressed in HEK293 cells by luciferase reporter gene assay; assay type: functional, cell-based
# Chain of Vasopressin V2 receptor (P30518 whole entry): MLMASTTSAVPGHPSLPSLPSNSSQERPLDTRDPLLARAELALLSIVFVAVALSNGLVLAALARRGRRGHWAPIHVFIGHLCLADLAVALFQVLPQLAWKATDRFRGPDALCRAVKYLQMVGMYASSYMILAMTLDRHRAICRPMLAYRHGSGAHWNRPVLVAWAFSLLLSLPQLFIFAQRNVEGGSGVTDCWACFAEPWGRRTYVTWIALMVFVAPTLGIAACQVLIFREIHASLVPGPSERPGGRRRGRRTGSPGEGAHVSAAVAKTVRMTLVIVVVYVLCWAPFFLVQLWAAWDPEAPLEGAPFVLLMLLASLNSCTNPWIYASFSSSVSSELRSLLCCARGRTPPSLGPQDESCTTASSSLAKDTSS
# Vasopressin V1b receptor = biological target: T1, Vasopressin V1b receptor (Homo sapiens, UniProt P47901); assay: Agonist activity at recombinant human vasopressin V1b receptor expressed in Flp-In-293 cells by luciferase reporter gene assay; assay type: functional, cell-based
# T1 sequence (P47901 whole entry): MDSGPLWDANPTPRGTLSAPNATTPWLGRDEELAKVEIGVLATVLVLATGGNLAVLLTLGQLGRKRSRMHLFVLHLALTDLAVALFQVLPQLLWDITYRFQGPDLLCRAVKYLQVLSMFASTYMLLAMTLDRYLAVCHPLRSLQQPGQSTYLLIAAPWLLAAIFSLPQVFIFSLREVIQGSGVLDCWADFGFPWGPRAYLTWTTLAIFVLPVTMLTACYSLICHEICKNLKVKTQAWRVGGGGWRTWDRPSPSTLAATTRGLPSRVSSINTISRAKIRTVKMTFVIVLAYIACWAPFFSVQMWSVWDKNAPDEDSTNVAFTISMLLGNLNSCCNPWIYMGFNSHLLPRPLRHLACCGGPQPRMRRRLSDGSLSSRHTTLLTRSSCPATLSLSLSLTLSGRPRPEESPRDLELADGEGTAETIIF
# How it was run: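 Reporter gene assays in HEK293 cells transiently cotransfected with V1a (human or rat) or human V2 receptor vector plus NFAT-luciferase (V1a) or CRE-luciferase (V2) reporter; V1b in Flp-In-293 stably expressing receptor, OT in CHO-K1 stably expressing receptor, both transiently transfected with NFAT-luciferase. Two days post-transfection, peptides added for 5 h at 37 °C, lysis with luciferin, luminescence read.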
# Vasopressin V1a receptor = Vasopressin V1a receptor (Homo sapiens, UniProt P37288); assay: Agonist activity at recombinant human vasopressin V1a receptor expressed in HEK293 cells by luciferase reporter gene assay; assay type: functional, cell-based
# Chain of Vasopressin V1a receptor (P37288 whole entry): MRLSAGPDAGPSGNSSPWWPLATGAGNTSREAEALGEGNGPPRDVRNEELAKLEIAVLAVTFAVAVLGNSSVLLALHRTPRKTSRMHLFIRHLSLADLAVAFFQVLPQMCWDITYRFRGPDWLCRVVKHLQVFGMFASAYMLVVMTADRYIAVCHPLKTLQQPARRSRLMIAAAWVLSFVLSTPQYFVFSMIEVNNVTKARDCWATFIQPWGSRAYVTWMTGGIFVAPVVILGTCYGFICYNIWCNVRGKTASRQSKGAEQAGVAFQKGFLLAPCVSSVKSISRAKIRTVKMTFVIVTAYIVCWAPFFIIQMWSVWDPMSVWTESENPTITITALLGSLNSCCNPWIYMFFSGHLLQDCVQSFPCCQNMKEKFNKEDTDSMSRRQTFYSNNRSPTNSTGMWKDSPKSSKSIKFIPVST
# [1] = biological target: Vasopressin V1a/V2 (Homo sapiens) (UniProt P30518+P37288); assay: Selectivity ratio of EC50 for human vasopressin V2 receptor to EC50 for human vasopressin V1a receptor
# Chain of Vasopressin V1a/V2 (Homo sapiens) (P30518 whole entry, looked up): as the sequence (P30518 whole entry) above
# Chain of Vasopressin V1a/V2 (Homo sapiens) (P37288 whole entry, looked up): as the sequence (P37288 whole entry) above
# Homo sapiens [2] = species: Homo sapiens; assay: Selectivity ratio of EC50 for human oxytocin receptor to EC50 for human vasopressin V1a receptor
# Homo sapiens [3] = species: Homo sapiens; assay: Selectivity ratio of EC50 for human vasopressin V1b receptor to EC50 for human vasopressin V1a receptor
# Oxytocin receptor = biological target: T2, Oxytocin receptor (Homo sapiens, UniProt P30559); assay: Agonist activity at human OT receptor expressed in CHO-K1 cells by luciferase reporter gene assay; assay type: functional, cell-based
# T2 sequence (P30559 whole entry): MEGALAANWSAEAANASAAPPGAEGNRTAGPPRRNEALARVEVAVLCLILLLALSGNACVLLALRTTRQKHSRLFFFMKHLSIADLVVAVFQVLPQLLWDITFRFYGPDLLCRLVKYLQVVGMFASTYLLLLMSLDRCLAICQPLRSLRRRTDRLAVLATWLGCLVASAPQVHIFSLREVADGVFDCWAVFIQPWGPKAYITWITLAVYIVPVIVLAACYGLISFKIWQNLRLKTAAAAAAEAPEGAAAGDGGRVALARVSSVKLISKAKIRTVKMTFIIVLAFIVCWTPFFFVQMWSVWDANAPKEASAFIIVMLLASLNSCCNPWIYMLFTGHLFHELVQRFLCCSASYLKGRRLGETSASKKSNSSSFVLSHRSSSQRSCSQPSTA
SMILES,"EC50 (Vasopressin V2 receptor; hek293, read-out: EC50)",EC50 (Vasopressin V2 receptor; read-out: pEC50 (converted)),EC50 (Vasopressin V1b receptor; read-out: EC50),EC50 (Vasopressin V1a receptor; read-out: EC50),Ratio EC50 [1],Ratio EC50 (Homo sapiens [2]),Ratio EC50 (Homo sapiens [3]),"EC50 (Oxytocin receptor; cho-k1, read-out: EC50)",EC50 (Oxytocin receptor; read-out: pEC50 (converted)),EC50 (Vasopressin V2 receptor; read-out: EC50),EC50 (Oxytocin receptor; read-out: EC50),"EC50 (Vasopressin V1b receptor; flp-in-293, read-out: EC50)",EC50 (Vasopressin V1b receptor; read-out: pEC50 (converted)),"EC50 (Vasopressin V1a receptor; hek293, read-out: EC50)",EC50 (Vasopressin V1a receptor; read-out: pEC50 (converted))
CC[C@H](C)[C@@H]1NC(=O)[C@H](Cc2ccccc2)NC(=O)[C@@H](N)CSSC[C@@H](C(=O)N2CCC[C@H]2C(=O)N[C@@H](CCCN)C(=O)NCC(N)=O)NC(=O)[C@H](CC(N)=O)NC(=O)[C@H](CC(=O)NCCO)NC1=O (H-CFID(NHCH2CH2OH)NCP[Orn]G-NH2; disulfide 1-6),> 10000 nM,> 10000 nM,26 nM,8 nM,> 1200,> 1200,3.2,> 10000 nM,> 10000 nM,–,–,–,–,–,–
CC[C@H](C)[C@@H]1NC(=O)[C@H](Cc2ccccc2)NC(=O)[C@@H](N)CSSC[C@@H](C(=O)N2CCC[C@H]2C(=O)N[C@@H](CCCN)C(=O)NCC(N)=O)NC(=O)[C@H](CC(N)=O)NC(=O)[C@H](CCC(=O)NOC)NC1=O (H-CFI[X4]NCP[Orn]G-NH2; disulfide 1-6),–,–,28 nM,1.1 nM,1500,> 9000,25,> 10000 nM,> 10000 nM,1700 nM,–,–,–,–,–
CC[C@H](C)[C@@H]1NC(=O)[C@H](Cc2cccnc2)NC(=O)[C@@H](N)CSSC[C@@H](C(=O)N2CCC[C@H]2C(=O)N[C@@H](CCN)C(=O)NCC(N)=O)NC(=O)[C@H](CC(N)=O)NC(=O)[C@H](CCC(N)=O)NC1=O (H-C[3Pal]IQNCP[Dab]G-NH2; disulfide 1-6),> 10000 nM,> 10000 nM,200 nM,30 nM,> 330,> 330,6.6,> 10000 nM,> 10000 nM,–,–,–,–,–,–
CC[C@H](C)[C@@H]1NC(=O)C2(CCC2)NC(=O)[C@@H](N)CSSC[C@@H](C(=O)N2CCC[C@H]2C(=O)N[C@@H](CCCN)C(=O)NCC(N)=O)NC(=O)[C@H](CC(N)=O)NC(=O)[C@H](CC(N)=O)NC1=O (H-C[Ac4c]INNCP[Orn]G-NH2; disulfide 1-6),> 10000 nM,> 10000 nM,110 nM,7.9 nM,> 1200,> 1200,13,> 10000 nM,> 10000 nM,–,–,–,–,–,–
CC[C@H](C)[C@@H]1NC(=O)[C@H](Cc2ccccc2)NC(=O)[C@@H](N)CSSC[C@@H](C(=O)N2CCC[C@H]2C(=O)N[C@@H](CN)C(=O)NCC(N)=O)NC(=O)[C@H](CC(N)=O)NC(=O)[C@H](CCC(N)=O)NC1=O (H-CFIQNCP[Dap]G-NH2; disulfide 1-6),–,–,210 nM,30 nM,24,> 330,7,> 10000 nM,> 10000 nM,720 nM,–,–,–,–,–
CC[C@H](C)[C@@H]1NC(=O)[C@H](CC2CCCC2)NC(=O)[C@@H](N)CSSC[C@@H](C(=O)N2CCC[C@H]2C(=O)N[C@@H](CCCN)C(=O)NCC(N)=O)NC(=O)[C@H](CC(N)=O)NC(=O)[C@H](CC(N)=O)NC1=O (H-C[Ala(cPent)]INNCP[Orn]G-NH2; disulfide 1-6),> 10000 nM,> 10000 nM,120 nM,7.7 nM,> 1200,> 1200,15,> 10000 nM,> 10000 nM,–,–,–,–,–,–
CC[C@H](C)[C@@H]1NC(=O)[C@H](Cc2ccccc2)NC(=O)[C@@H](N)CSSC[C@@H](C(=O)N2CCC[C@H]2C(=O)N[C@@H](CCCN)C(=O)NCC(N)=O)NC(=O)[C@H](CC(N)=O)NC(=O)[C@H](CC(=O)NC)NC1=O (H-CFID(NHMe)NCP[Orn]G-NH2; disulfide 1-6),> 10000 nM,> 10000 nM,39 nM,3.6 nM,> 2700,> 2700,10,> 10000 nM,> 10000 nM,–,–,–,–,–,–
CC[C@H](C)[C@@H]1NC(=O)[C@H](CC2CCCC2)NC(=O)[C@@H](N)CSSC[C@@H](C(=O)N2CCC[C@H]2C(=O)N[C@@H](CCN)C(=O)NCC(N)=O)NC(=O)[C@H](CC(N)=O)NC(=O)[C@H](CC(N)=O)NC1=O (H-C[Ala(cPent)]INNCP[Dab]G-NH2; disulfide 1-6),> 10000 nM,> 10000 nM,76 nM,11 nM,> 900,> 900,6.9,> 10000 nM,> 10000 nM,–,–,–,–,–,–
CC[C@H](C)[C@@H]1NC(=O)[C@H](CC2CCCCC2)NC(=O)[C@@H](N)CSSC[C@@H](C(=O)N2CCC[C@H]2C(=O)N[C@@H](CCN)C(=O)NCC(N)=O)NC(=O)[C@H](CC(N)=O)NC(=O)[C@H](CC(N)=O)NC1=O (H-C[Cha]INNCP[Dab]G-NH2; disulfide 1-6),> 10000 nM,> 10000 nM,18 nM,1.6 nM,> 6200,> 6200,11,> 10000 nM,> 10000 nM,–,–,–,–,–,–
CC[C@H](C)[C@@H]1NC(=O)[C@H](Cc2ccc(O)cc2)NC(=O)[C@@H](N)CSSC[C@@H](C(=O)N2CCC[C@H]2C(=O)N[C@@H](CCCN)C(=O)NCC(N)=O)NC(=O)[C@H](CC(N)=O)NC(=O)[C@H](CCC(N)=O)NC1=O,–,–,56 nM,0.23 nM,–,–,–,–,–,–,3.3 nM,–,–,–,–
CC[C@H](C)[C@@H]1NC(=O)[C@H](CC2CCCCC2)NC(=O)[C@@H](N)CSSC[C@@H](C(=O)N2CCC[C@H]2C(=O)N[C@@H](CCCN)C(=O)NCC(N)=O)NC(=O)[C@H](CC(N)=O)NC(=O)[C@H](CC(N)=O)NC1=O (H-C[Cha]INNCP[Orn]G-NH2; disulfide 1-6),> 10000 nM,> 10000 nM,140 nM,3.2 nM,> 3100,> 3100,43,> 10000 nM,> 10000 nM,–,–,–,–,–,–
CC[C@H](C)[C@@H]1NC(=O)[C@H](C)NC(=O)[C@@H](N)CSSC[C@@H](C(=O)N2CCC[C@H]2C(=O)N[C@@H](CCN)C(=O)NCC(N)=O)NC(=O)[C@H](CC(N)=O)NC(=O)[C@H](CCC(N)=O)NC1=O (H-CAIQNCP[Dab]G-NH2; disulfide 1-6),> 10000 nM,> 10000 nM,–,–,–,–,–,> 10000 nM,> 10000 nM,–,–,> 10000 nM,> 10000 nM,> 1000 nM,> 1000 nM
CC[C@H](C)[C@@H]1NC(=O)[C@H](Cc2csc3ccccc23)NC(=O)[C@@H](N)CSSC[C@@H](C(=O)N2CCC[C@H]2C(=O)N[C@@H](CCN)C(=O)NCC(N)=O)NC(=O)[C@H](CC(N)=O)NC(=O)[C@H](CCC(N)=O)NC1=O (H-C[Bta]IQNCP[Dab]G-NH2; disulfide 1-6),> 10000 nM,> 10000 nM,360 nM,–,–,–,–,> 10000 nM,> 10000 nM,–,–,–,–,> 1000 nM,> 1000 nM
